Test results reported in ChEMBL document CHEMBL5724801, “EUbOPEN Chemogenomics Library - Multiplex” (2024).
Values joined by “and” are separate entries in the source; they are usually repeats but may differ in a detail not shown here. Identical values can stand only once.

Columns and labels:
Fibroblast = experiment: Multiplex assay against human fibroblast; type: toxicity, cell-based
Outline: (§1)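 Phenotypes for tubulin, mitochondrial mass and membrane permeability are expressed as per cents of healthy-nucleus cells. Cells were stained live at seeding with Hoechst33342, BioTracker Green Microtubule Cytoskeleton Dye, MitoTracker Red and Annexin V Alexa Fluor 680, then imaged after compound addition on a CQ1 microscope at 37°C and 5% CO2. Machine-learning gating in CellPathfinder separated Hoechst high-intensity objects from normal cells, divided normal cells by nuclear state (healthy, pyknosed, fragmented) and divided pyknosed cells into mitotic or apoptotic.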

HEK-293T = experiment: Multiplex assay against HEK293T; type: toxicity, cell-based; details: human; outline: as §1
[1] = 24 h, 1 µM, compound concentration 1 uM
[2] = 24 h, 10 µM, compound concentration 10 uM
[3] = 48 h, 1 µM, compound concentration 1 uM
[4] = 48 h, 10 µM, compound concentration 10 uM
[5] = 12 h, 1 µM, compound concentration 1 uM
[6] = 12 h, 10 µM, compound concentration 10 uM

Compound: CCCCCN1C(=O)C2(COc3cc4c(cc32)OCO4)c2ccccc21 (stereo not drawn)
- Population Pyknosed Nuclei (%) (Fibroblast; [1]): 16.1% and 10.22%
- Population Tubulin-Different-Phenotype (%) (Fibroblast; [1]): 16.45% and 15.82%
- Total Cell Count (Fibroblast; [1]): 205 and 225
- Population Apoptotic (%) (Fibroblast; [2]): 4.65% and 8.82%
- Population Fragmented Nuclei (%) (Fibroblast; [2]): 8.78% and 2.37%
- Population Healthy Nuclei (%) (Fibroblast; [2]): 70.24% and 84.19%
- Population Hoechst High Intensity Objects (%) (Fibroblast; [2]): 0%
- Population Membrane Permeable-Phenotype (%) (Fibroblast; [2]): 1.39% and 0.94%
- Population Mitochondria Different-Phenotype (%) (Fibroblast; [2]): 13.19% and 12.21%
- Population Mitotic Cells (%) (Fibroblast; [2]): 95.35% and 91.18%
- Population Normal (%) (Fibroblast; [2]): 100%
- Population Pyknosed Nuclei (%) (Fibroblast; [2]): 20.98% and 13.44%
- Population Tubulin-Different-Phenotype (%) (Fibroblast; [2]): 42.36% and 37.09%
- Total Cell Count (Fibroblast; [2]): 205 and 253
- Population Fragmented Nuclei (%) (Fibroblast; [3]): 11.57% and 4.05%
- Population Healthy Nuclei (%) (Fibroblast; [3]): 82.41% and 89.64%
- Population Hoechst High Intensity Objects (%) (Fibroblast; [3]): 0%
- Population Membrane Permeable-Phenotype (%) (Fibroblast; [3]): 1.12% and 3.02%
- Population Mitotic Cells (%) (Fibroblast; [3]): 92.31% and 64.29%
- Population Normal (%) (Fibroblast; [3]): 100%
- Population Pyknosed Nuclei (%) (Fibroblast; [3]): 6.02% and 6.31%
- Population Tubulin-Different-Phenotype (%) (Fibroblast; [3]): 5.62% and 14.07%
- Total Cell Count (Fibroblast; [3]): 216 and 222
- Population Apoptotic (%) (Fibroblast; [4]): 37.5% and 23.53%
- Population Fragmented Nuclei (%) (Fibroblast; [4]): 7.32% and 3.05%
- Population Healthy Nuclei (%) (Fibroblast; [4]): 84.88% and 90.46%
- Population Hoechst High Intensity Objects (%) (Fibroblast; [4]): 0%
- Population Membrane Permeable-Phenotype (%) (Fibroblast; [4]): 1.15% and 2.95%
- Population Mitochondria Different-Phenotype (%) (Fibroblast; [4]): 15.52% and 5.91%
- Population Mitotic Cells (%) (Fibroblast; [4]): 62.5% and 76.47%
- Population Normal (%) (Fibroblast; [4]): 100%
- Population Pyknosed Nuclei (%) (Fibroblast; [4]): 7.8% and 6.49%
- Population Tubulin-Different-Phenotype (%) (Fibroblast; [4]): 16.09% and 33.76%
- Total Cell Count (Fibroblast; [4]): 205 and 262
- Population Apoptotic (%) (HEK-293T; [5]): 10.57% and 8.94%
- Population Fragmented Nuclei (%) (HEK-293T; [5]): 1.96% and 2%
- Population Hoechst High Intensity Objects (%) (HEK-293T; [5]): 0%
- Population Membrane Permeable-Phenotype (%) (HEK-293T; [5]): 0%
- Population Mitotic Cells (%) (HEK-293T; [5]): 89.43% and 91.06%
- Population Normal (%) (HEK-293T; [5]): 100%
- Population Pyknosed Nuclei (%) (HEK-293T; [5]): 40.2% and 82%
- Total Cell Count (HEK-293T; [5]): 306 and 150
- Population Apoptotic (%) (HEK-293T; [6]): 8.79% and 6.67%
- Population Fragmented Nuclei (%) (HEK-293T; [6]): 0.63% and 1.94%
- Population Hoechst High Intensity Objects (%) (HEK-293T; [6]): 0.31% and 0%
- Population Membrane Permeable-Phenotype (%) (HEK-293T; [6]): 1.48% and 0%
- Population Mitochondria Different-Phenotype (%) (HEK-293T; [6]): 29.63% and 35.29%
- Population Mitotic Cells (%) (HEK-293T; [6]): 91.21% and 93.33%
- Population Normal (%) (HEK-293T; [6]): 99.69% and 100%
- Population Pyknosed Nuclei (%) (HEK-293T; [6]): 57.05% and 87.1%
- Total Cell Count (HEK-293T; [6]): 320 and 155
- Population Apoptotic (%) (HEK-293T; [1]): 13.4% and 12.71%
- Population Fragmented Nuclei (%) (HEK-293T; [1]): 1.54% and 2.04%
- Population Healthy Nuclei (%) (HEK-293T; [1]): 79.73% and 37.76%
- Population Hoechst High Intensity Objects (%) (HEK-293T; [1]): 0% and 0.51%
- Population Membrane Permeable-Phenotype (%) (HEK-293T; [1]): 1.21% and 2.7%
- Population Mitochondria Different-Phenotype (%) (HEK-293T; [1]): 16.46% and 10.81%
- Population Mitotic Cells (%) (HEK-293T; [1]): 86.6% and 87.29%
- Population Normal (%) (HEK-293T; [1]): 100% and 99.49%
- Population Tubulin-Different-Phenotype (%) (HEK-293T; [1]): 11.86% and 4.05%
- Total Cell Count (HEK-293T; [1]): 518 and 197
- Population Apoptotic (%) (HEK-293T; [2]): 19.31% and 11.94%
- Population Fragmented Nuclei (%) (HEK-293T; [2]): 1.12% and 2.34%
- Population Hoechst High Intensity Objects (%) (HEK-293T; [2]): 0.22% and 0%
- Population Membrane Permeable-Phenotype (%) (HEK-293T; [2]): 1.34% and 0%
- Population Mitochondria Different-Phenotype (%) (HEK-293T; [2]): 25.5% and 21.21%
- Population Mitotic Cells (%) (HEK-293T; [2]): 80.69% and 88.06%
- Population Normal (%) (HEK-293T; [2]): 99.78% and 100%
- Population Pyknosed Nuclei (%) (HEK-293T; [2]): 32.37% and 78.36%
- Population Tubulin-Different-Phenotype (%) (HEK-293T; [2]): 30.2% and 15.15%
- Total Cell Count (HEK-293T; [2]): 449 and 171
- Population Apoptotic (%) (HEK-293T; [3]): 9.4% and 23.88%
- Population Fragmented Nuclei (%) (HEK-293T; [3]): 2.17% and 2.27%
- Population Healthy Nuclei (%) (HEK-293T; [3]): 88.04% and 75.97%
- Population Hoechst High Intensity Objects (%) (HEK-293T; [3]): 0% and 0.65%
- Population Membrane Permeable-Phenotype (%) (HEK-293T; [3]): 4.37% and 2.99%
- Population Mitochondria Different-Phenotype (%) (HEK-293T; [3]): 13.77% and 12.82%
- Population Mitotic Cells (%) (HEK-293T; [3]): 90.6% and 76.12%
- Population Normal (%) (HEK-293T; [3]): 100% and 99.35%
- Population Pyknosed Nuclei (%) (HEK-293T; [3]): 9.78% and 21.75%
- Population Fragmented Nuclei (%) (HEK-293T; [4]): 2.44% and 0.93%
- Population Healthy Nuclei (%) (HEK-293T; [4]): 80.51% and 57.41%
- Population Hoechst High Intensity Objects (%) (HEK-293T; [4]): 0%
- Population Membrane Permeable-Phenotype (%) (HEK-293T; [4]): 5.04% and 0%
- Population Mitochondria Different-Phenotype (%) (HEK-293T; [4]): 42.8% and 31.45%
- Population Mitotic Cells (%) (HEK-293T; [4]): 93.2% and 75.56%
- Population Normal (%) (HEK-293T; [4]): 100%
- Population Pyknosed Nuclei (%) (HEK-293T; [4]): 17.05% and 41.67%
